ChEMBL document CHEMBL1287742, “Synthetic pseudopterosin analogues: A novel class of antiinflammatory drug candidates” (2010)
Several values for one entry are separate records, joined by “and”; a condition that tells them apart may be missing. Identical values can stand only once. Activity calls are given as the source filed them. No cut-off for these calls is given here.

The molecules below were run on Mus musculus (assay: Antiinflammatory activity in mouse assessed as effective dose per ear for inhibition of PMA-induced ear edema). Conditions: not given.
Assay type: functional
Outline: (§1)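 Mouse ear edema: test compound applied topically in acetone to the inside pinna of the left ear together with PMA (2 µg/ear), under brief halothane anesthesia. Right ears received acetone only. Five mice per group. After 3 h 20 min the mice were euthanized and a 6 mm central ear biopsy was weighed. Edema was taken as the left-minus-right weight difference, expressed as % inhibition versus the PMA-only control group.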
For `CC(C)=C[C@H]1C[C@H](C)[C@H]2CC[C@H](C)c3c(O[C@@H]4OC[C@@H](O)[C@H](O)[C@H]4O)c(O)c(C)c1c32` [PSEUDOPTEROSIN A], the ED50 was 12 µg.

The molecules below were run on Mus musculus (assay: Antiinflammatory activity in mouse assessed as inhibition of PMA-induced ear edema at 25 ug/ear administered topically as single dose after PMA challenge and measured after 3 hrs and 20 mins). Conditions: in the assay text read “simultaneously with PMA” for “after PMA challenge”.
Assay type: functional
Outline: as §1
`C[C@@H]1O[C@@H](Oc2cc3c4c(c2O)CCCC4CCC3)[C@@H](O)[C@H](O)[C@@H]1O` (some centres not stated) was tested, and the “inhibition (INH)” value was 34%.
For `C[C@@H]1O[C@@H](Oc2c(O)c(C(F)(F)F)c3c4c2CCCC4CCC3)[C@@H](O)[C@H](O)[C@@H]1O` (some centres not stated), the “inhibition (INH)” value was 45% and 53%.
`Oc1c(OC2OC[C@@H](O)[C@H](O)[C@H]2O)cc2c3c1CCCC3CCC2` (some centres not stated) was tested, and the “inhibition (INH)” value was 44%.
With `C[C@@H]1O[C@@H](Oc2cc3c4c(c2O)C(C)(C)CCC4CCC3)[C@@H](O)[C@H](O)[C@@H]1O` (some centres not stated) the “inhibition (INH)” value was 38%.
For `C[C@@H]1OC(Oc2c(O)cc3c4c2CCCC4CCC3)[C@@H](O)[C@H](O)[C@@H]1O` (some centres not stated), the “inhibition (INH)” value was 24%.
In the case of `Cc1c(O)c(O[C@@H]2O[C@@H](C)[C@@H](O)[C@@H](O)[C@@H]2O)c2c3c1CCCC3CCC2` (some centres not stated), the “inhibition (INH)” value is reported as 49%.
With `C[C@@H]1CC[C@@H]2CCCc3cc(O[C@@H]4O[C@@H](C)[C@@H](O)[C@@H](O)[C@@H]4O)c(O)c1c32` (relative stereo) the “inhibition (INH)” value was 50%.
`Oc1cc2c3c(c1OC1OC[C@@H](O)[C@H](O)[C@H]1O)CCCC3CCC2` (some centres not stated) was tested, and the “inhibition (INH)” value was 37%.
With `C[C@@H]1O[C@@H](Oc2cc3c4c(c2O)C(=O)CCC4CCC3)[C@@H](O)[C@H](O)[C@@H]1O` (some centres not stated) the inhibition was “inactive”.
`C[C@@H]1O[C@@H](Oc2cc3c4c(c2O)[C@@H](C)CC[C@@H]4CCC3)[C@@H](O)[C@H](O)[C@@H]1O` (relative stereo) was tested, and the “inhibition (INH)” value was 58%.
With `CC(C)=C[C@H]1C[C@H](C)[C@H]2CC[C@H](C)c3c(O[C@@H]4OC[C@@H](O)[C@H](O)[C@H]4O)c(O)c(C)c1c32` [PSEUDOPTEROSIN A] the “inhibition (INH)” value was 70%.
